Laboratory results reported in ChEMBL document CHEMBL5329183, “Naphthylthiazoles: a class of broad-spectrum antifungals” (RSC Med Chem, 2023).
In brackets after ≈: the same amount, converted by molar mass. Activity calls are given as the source filed them. The rule behind the calls is not given here.

Experiments:
Candida albicans [1] = test: Antifungal activity against Candida albicans ATCC 10231 assessed as inhibition of fungal growth incubated for 24 hrs by broth microdilution method; format: functional
Procedure, shortened: (§1)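 Broth microdilution per CLSI guidelines against clinical isolates, incubated at 35 °C for 24 h (Candida, Aspergillus) or 48 h (Cryptococcus). MIC was the lowest concentration giving 50% growth inhibition.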

[Candida] auris [2] = Antifungal activity against Candida auris 383 assessed as inhibition of fungal growth incubated for 24 hrs by broth microdilution method; format: functional; settings: Candidozyma auris
Procedure, shortened: (§2)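 Clinical isolate; CLSI broth microdilution over a range of concentrations (media listed: RPMI 1640, MOPS, YPD). MIC taken as lowest concentration giving 50% growth inhibition after 24 h at 35 °C.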

[3] = Antibacterial activity against Lactobacillus casei HM334 assessed as inhibition of bacterial growth; format: toxicity; settings: lacticaseibacillus casei
Cryptococcus neoformans [4] = test: Antifungal activity against Cryptococcus neoformans NR 41299 assessed as inhibition of fungal growth incubated for 48 hrs by broth microdilution method; format: functional
Procedure, shortened: (§3)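 Clinical isolate; CLSI broth microdilution over a range of concentrations (media listed: RPMI 1640, MOPS, YPD). MIC read as lowest concentration inhibiting growth by 50% after 48 h incubation at 35 °C.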

Candida albicans [5] = test: Antifungal activity against wild type Candida albicans SC5314 assessed as inhibition of fungal growth; format: functional
[6] = Antifungal activity against Cryptococcus gattii NR 43216 assessed as inhibition of fungal growth incubated for 48 hrs by broth microdilution method; format: functional, Cryptococcus gattii VGI; procedure, shortened: as §1
Cryptococcus neoformans [7] = test: Antifungal activity against Cryptococcus neoformans NR 41298 assessed as inhibition of fungal growth incubated for 48 hrs by broth microdilution method; format: functional; procedure, shortened: as §3
[Candida] auris [8] = Antifungal activity against Candida auris 381 assessed as inhibition of fungal growth incubated for 24 hrs by broth microdilution method; format: functional; settings: Candidozyma auris; procedure, shortened: as §2
[Candida] auris [9] = Antifungal activity against Candida auris 382 assessed as inhibition of fungal growth incubated for 24 hrs by broth microdilution method; format: functional; settings: Candidozyma auris; procedure, shortened: as §2
[10] = Antifungal activity against Cryptococcus gattii NR 43209 assessed as inhibition of fungal growth incubated for 48 hrs by broth microdilution method; format: functional, Cryptococcus gattii VGI; procedure, shortened: as §1
Candida parapsilosis [11] = test: Antifungal activity against Candida parapsilosis ATCC 22019 assessed as inhibition of fungal growth incubated for 24 hrs by broth microdilution method; format: functional; settings: Lodderomyces parapsilosis; procedure, shortened: as §2
[12] = Cytotoxicity against African green monkey Vero cells assessed as cell viability at 8 ug/ml incubated for 2 hrs by MTS assay; format: toxicity, cell-based; settings: chlorocebus sabaeus, at 8 µg/mL, read-out: Activity
Procedure, shortened: (§4)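 Vero cells were grown in MEM with 10% FBS, 1 mM sodium pyruvate and penicillin–streptomycin, then exposed to compounds for 2 h at 37 °C, 5% CO2, in triplicate. MTS was added for 3 h and OD490 read. Viability was expressed as % of DMSO-matched controls (mean ± SD).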

Pichia kudriavzevii [13] = test: Antifungal activity against Candida krusei CAB 396420 assessed as inhibition of fungal growth incubated for 24 hrs by broth microdilution method; format: functional; procedure, shortened: as §1
Nakaseomyces glabratus [14] = test: Antifungal activity against Candida glabrata ATCC 66032 assessed as inhibition of fungal growth incubated for 24 hrs by broth microdilution method; format: functional; procedure, shortened: as §2
[15] = Antifungal activity against Cryptococcus gattii NR 43214 assessed as inhibition of fungal growth incubated for 48 hrs by broth microdilution method; format: functional, Cryptococcus gattii VGI; procedure, shortened: as §1
Lactobacillus gasseri = test: Antibacterial activity against Lactobacillus gasseri HM400 assessed as inhibition of bacterial growth; format: toxicity, organism-based
Cryptococcus neoformans [16] = test: Antifungal activity against Cryptococcus neoformans NR 48770 assessed as inhibition of fungal growth incubated for 48 hrs by broth microdilution method; format: functional; procedure, shortened: as §3
Cryptococcus neoformans [17] = test: Antifungal activity against Cryptococcus neoformans NR 48773 assessed as inhibition of fungal growth incubated for 48 hrs by broth microdilution method; format: functional; procedure, shortened: as §3
Cryptococcus neoformans [18] = test: Antifungal activity against Cryptococcus neoformans NR 48767 assessed as inhibition of fungal growth incubated for 48 hrs by broth microdilution method; format: functional; procedure, shortened: as §3
Nakaseomyces glabratus [19] = test: Antifungal activity against Candida glabrata ATCC MYA2950 assessed as inhibition of fungal growth incubated for 24 hrs by broth microdilution method; format: functional; procedure, shortened: as §2
Cryptococcus neoformans [20] = test: Antifungal activity against Cryptococcus neoformans NR 41300 assessed as inhibition of fungal growth incubated for 48 hrs by broth microdilution method; format: functional; procedure, shortened: as §3
Candida albicans [21] = test: Antifungal activity against Candida albicans NR 29448 assessed as inhibition of fungal growth incubated for 24 hrs by broth microdilution method; format: functional; procedure, shortened: as §2
[22] = Antibacterial activity against Lactobacillus crispatus HM370 assessed as inhibition of bacterial growth; format: toxicity
[23] = Antifungal activity against Cryptococcus gattii NR 43210 assessed as inhibition of fungal growth incubated for 48 hrs by broth microdilution method; format: functional, Cryptococcus gattii VGI; procedure, shortened: as §1
Pichia kudriavzevii [24] = test: Antifungal activity against Candida krusei ATCC 34135 assessed as inhibition of fungal growth incubated for 24 hrs by broth microdilution method; format: functional; procedure, shortened: as §1
[25] = Cytotoxicity against African green monkey Vero cells assessed as inhibition of cell viability incubated for 2 hrs by MTS assay; format: toxicity, cell-based; settings: chlorocebus sabaeus; procedure, shortened: as §4
Candida parapsilosis [26] = test: Antifungal activity against Candida parapsilosis CAB 502638 assessed as inhibition of fungal growth incubated for 24 hrs by broth microdilution method; format: functional; settings: Lodderomyces parapsilosis; procedure, shortened: as §1
[27] = Antifungal activity against Cryptococcus gattii NR 43213 assessed as inhibition of fungal growth incubated for 48 hrs by broth microdilution method; format: functional, Cryptococcus gattii VGI; procedure, shortened: as §1
Vero = test: Cytotoxicity against African green monkey Vero cells assessed as inhibition of cell viability at 16 ug/ml incubated for 2 hrs by MTS assay; format: toxicity, cell-based; settings: chlorocebus sabaeus, dose 16 µg/ml
Cryptococcus neoformans [28] = test: Antifungal activity against Cryptococcus neoformans NR 48771 assessed as inhibition of fungal growth incubated for 48 hrs by broth microdilution method; format: functional; procedure, shortened: as §3
Cryptococcus neoformans [29] = test: Antibiofilm activity against Cryptococcus neoformans NR 41300 assessed as inhibition of biofilm formation at 0.5xMIC measured after 48 hrs by crystal violet staining based analysis; format: functional
Procedure, shortened: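 Overnight C. neoformans was washed twice in PBS and adjusted to 105 cells per mL in RPMI. Cells were exposed to compound at 0.5 × MIC for 48 h at 35 °C. Biofilm was rinsed, dried, stained with 0.1% crystal violet, and the dye extracted with glacial acetic acid; OD595 readout.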

Cryptococcus neoformans [30] = test: Anti-cryptococcal activity against Cryptococcus neoformans NR 41300 infected in mouse J774 cells assessed as log reduction of intracellular fungal colony forming unit at 4 ug/ml measured after 24 hrs; format: functional; settings: dose 4 µg/ml
Procedure, shortened: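 C. neoformans NR-41300 was grown 48 h in YPD, washed, and used to infect J774 macrophages at MOI ~100:1 for 1 h, followed by PBS washes. Compounds at 4 μg mL−1 (triplicate) were applied for 22 h at 37 °C, 5% CO2. Extracellular yeast were killed with amphotericin B 1 μg mL−1 for 1 h. Cells were lysed in 0.1% Triton X-100 and plated on YPD agar for 48 h at 37 °C; readout log10 CFU mL−1.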

In the case of `C[C@@H]1[C@H](O)[C@@H](C)/C=C/C=C/C=C/C=C/C=C/C=C/C=C/[C@H](O[C@@H]2O[C@H](C)[C@@H](O)[C@H](N)[C@@H]2O)C[C@@H]2O[C@](O)(C[C@@H](O)C[C@@H](O)[C@H](O)CC[C@@H](O)C[C@@H](O)CC(=O)O[C@H]1C)C[C@H](O)[C@H]2C(=O)O` [AMPHOTERICIN B], the MIC (Candida albicans [1]) is reported as 1 µg/mL (≈ 1.08 µM), the MIC ([Candida] auris [2]) is reported as 1 µg/mL (≈ 1.08 µM) and the MIC [3] is reported as > 128 µg/mL. It also gave an MIC (Cryptococcus neoformans [4]) of 1 µg/mL (≈ 1.08 µM), an MIC (Candida albicans [5]) of 1 µg/mL (≈ 1.08 µM) and an MIC [6] of 1 µg/mL (≈ 1.08 µM). The MIC (Cryptococcus neoformans [7]) was 1 µg/mL (≈ 1.08 µM), the MIC ([Candida] auris [8]) was 0.5 µg/mL (≈ 0.541 µM) and the MIC ([Candida] auris [9]) was 1 µg/mL (≈ 1.08 µM). For the same compound, the MIC [10] was 1 µg/mL (≈ 1.08 µM), the MIC (Candida parapsilosis [11]) was 0.5 µg/mL (≈ 0.541 µM) and the viability at 2 h, 8 ug/ml [12] was 58%. The MIC (Pichia kudriavzevii [13]) was 2 µg/mL (≈ 2.16 µM), the MIC (Nakaseomyces glabratus [14]) was 2 µg/mL (≈ 2.16 µM) and the MIC [15] was 1 µg/mL (≈ 1.08 µM). For the same compound, the MIC (Lactobacillus gasseri) was > 128 µg/mL, the MIC (Cryptococcus neoformans [16]) was 1 µg/mL (≈ 1.08 µM) and the MIC (Cryptococcus neoformans [17]) was 1 µg/mL (≈ 1.08 µM). It also gave an MIC (Cryptococcus neoformans [18]) of 1 µg/mL (≈ 1.08 µM), an MIC (Nakaseomyces glabratus [19]) of 1 µg/mL (≈ 1.08 µM) and an MIC (Cryptococcus neoformans [20]) of 1 µg/mL (≈ 1.08 µM). For the same compound, the MIC (Candida albicans [21]) was 1 µg/mL (≈ 1.08 µM), the MIC [22] was > 128 µg/mL and the MIC [23] was 1 µg/mL (≈ 1.08 µM). For the same compound, the MIC (Pichia kudriavzevii [24]) was 2 µg/mL (≈ 2.16 µM), the CC50 at 2 h [25] was ~8 µg/mL (≈ 8.66 µM) and the MIC (Candida parapsilosis [26]) was 0.5 µg/mL (≈ 0.541 µM). The MIC [27] was 1 µg/mL (≈ 1.08 µM), the Activity (Vero) was “Toxic” and the MIC (Cryptococcus neoformans [28]) was 1 µg/mL (≈ 1.08 µM).

In the case of `OC(Cn1cncn1)(Cn1cncn1)c1ccc(F)cc1F` [FLUCONAZOLE], the MIC (Candida albicans [1]) is reported as 1 µg/mL (≈ 3.27 µM), the MIC ([Candida] auris [2]) is reported as 64 µg/mL (≈ 209 µM) and the MIC [3] is reported as > 128 µg/mL. The MIC (Cryptococcus neoformans [4]) was 1 µg/mL (≈ 3.27 µM), the MIC (Candida albicans [5]) was 0.5 µg/mL (≈ 1.63 µM) and the MIC [6] was 2 µg/mL (≈ 6.53 µM). For the same compound, the MIC (Cryptococcus neoformans [7]) was 2 µg/mL (≈ 6.53 µM), the MIC ([Candida] auris [8]) was 2 µg/mL (≈ 6.53 µM) and the MIC ([Candida] auris [9]) was 64 µg/mL (≈ 209 µM). For the same compound, the MIC [10] was 4 µg/mL (≈ 13.1 µM), the MIC (Candida parapsilosis [11]) was 1 µg/mL (≈ 3.27 µM) and the MIC (Pichia kudriavzevii [13]) was 16 µg/mL (≈ 52.2 µM). The MIC (Nakaseomyces glabratus [14]) was 8 µg/mL (≈ 26.1 µM), the MIC [15] was 1 µg/mL (≈ 3.27 µM) and the MIC (Lactobacillus gasseri) was > 128 µg/mL. For the same compound, the MIC (Cryptococcus neoformans [16]) was 2 µg/mL (≈ 6.53 µM), the MIC (Cryptococcus neoformans [17]) was 2 µg/mL (≈ 6.53 µM) and the MIC (Cryptococcus neoformans [18]) was 1 µg/mL (≈ 3.27 µM). For the same compound, the MIC (Nakaseomyces glabratus [19]) was 16 µg/mL (≈ 52.2 µM), the MIC (Cryptococcus neoformans [20]) was 1 µg/mL (≈ 3.27 µM) and the MIC (Candida albicans [21]) was > 128 µg/mL. For the same compound, the MIC [22] was > 128 µg/mL, the MIC [23] was 4 µg/mL (≈ 13.1 µM) and the MIC (Pichia kudriavzevii [24]) was 16 µg/mL (≈ 52.2 µM). For the same compound, the MIC (Candida parapsilosis [26]) was 0.5 µg/mL (≈ 1.63 µM), the MIC [27] was 2 µg/mL (≈ 6.53 µM) and the Activity (Cryptococcus neoformans [29]) was “Active”. For the same compound, the Activity (Cryptococcus neoformans [30]) was 0.25 log10CFU/ml and the MIC (Cryptococcus neoformans [28]) was 2 µg/mL (≈ 6.53 µM).
